The source made the active and inactive calls. The rule behind the calls is not given here.
Columns and labels:
[1] = target: T1, Peroxisome proliferator-activated receptor alpha (Homo sapiens) (UniProt Q07869); assay: Agonist activity at human PPARalpha expressed in HEK293 after 8 hrs by luciferase reporter gene assay relative to fenofibric acid; format: functional, cell-based
T1 sequence (whole entry): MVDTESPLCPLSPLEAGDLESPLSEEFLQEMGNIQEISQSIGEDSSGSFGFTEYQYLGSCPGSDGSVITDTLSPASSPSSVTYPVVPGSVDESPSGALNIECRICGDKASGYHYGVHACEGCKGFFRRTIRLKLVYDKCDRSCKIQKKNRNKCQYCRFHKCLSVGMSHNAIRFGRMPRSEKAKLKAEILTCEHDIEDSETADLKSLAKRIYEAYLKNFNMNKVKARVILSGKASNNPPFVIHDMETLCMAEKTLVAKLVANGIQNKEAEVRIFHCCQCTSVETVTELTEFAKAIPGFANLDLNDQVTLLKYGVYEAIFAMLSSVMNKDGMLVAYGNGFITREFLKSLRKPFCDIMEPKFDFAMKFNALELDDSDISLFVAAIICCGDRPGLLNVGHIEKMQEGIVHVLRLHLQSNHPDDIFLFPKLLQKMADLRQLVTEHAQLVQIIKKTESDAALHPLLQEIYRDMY
Procedure, shortened: (§1)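 GAL4N-hPPAR LBD chimera with TK-MH100x4-LUC reporter in calcium-phosphate-transfected HEK293 (DMEM, 5% FBS), compounds added 8 h post-transfection. Luciferase was normalized to β-galactosidase. Percent efficacy (Emax) was taken at the maximal stimulatory response relative to 10 µM fenofibric acid (PPARα), 100 nM GW501516 (PPARδ) or 10 µM ciglitazone (PPARγ). Triplicate, at least twice.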

[2] = target: T2, Peroxisome proliferator-activated receptor alpha (Homo sapiens, UniProt Q07869); assay: Agonist activity at human PPARalpha expressed in HEK293 after 8 hrs by luciferase reporter gene assay; format: functional, cell-based
T2 sequence (Q07869 whole entry): T1 sequence (whole entry)
Procedure, shortened: (§2)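 HEK293 cells grown in DMEM with 5% FBS at 37 °C in 5% CO2 were calcium-phosphate co-transfected with CMX-GAL4N-hPPAR LBD (subtype-specific), TK-MH100x4-LUC reporter and CMX β-galactosidase for normalization. Compounds were added 8 h post-transfection. Luciferase was read by luminometer and β-galactosidase by plate reader. Values are normalized averages; triplicate, repeated at least twice.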

[3] = target: T3, Peroxisome proliferator-activated receptor delta (Homo sapiens) (UniProt Q03181); assay: Agonist activity at human PPARdelta expressed in HEK293 after 8 hrs by luciferase reporter gene assay relative to GW501516; format: functional, cell-based; procedure, shortened: as §1
T3 sequence (whole entry): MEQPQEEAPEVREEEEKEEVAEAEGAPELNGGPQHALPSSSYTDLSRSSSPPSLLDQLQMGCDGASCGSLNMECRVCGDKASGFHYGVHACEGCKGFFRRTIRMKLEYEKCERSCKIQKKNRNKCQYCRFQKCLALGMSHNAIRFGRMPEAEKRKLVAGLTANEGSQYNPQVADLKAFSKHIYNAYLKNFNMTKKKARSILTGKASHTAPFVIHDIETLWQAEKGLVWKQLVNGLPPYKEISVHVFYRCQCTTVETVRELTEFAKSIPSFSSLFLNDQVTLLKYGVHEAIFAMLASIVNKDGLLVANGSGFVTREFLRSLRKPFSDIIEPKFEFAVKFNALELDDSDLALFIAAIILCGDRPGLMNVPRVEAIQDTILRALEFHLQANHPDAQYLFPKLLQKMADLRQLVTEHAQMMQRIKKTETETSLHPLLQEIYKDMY

[4] = target: T4, Peroxisome proliferator-activated receptor delta (Homo sapiens, UniProt Q03181); assay: Agonist activity at PPARdelta expressed in HEK293 after 8 hrs by luciferase reporter gene assay; format: functional, cell-based; procedure, shortened: as §2
T4 sequence (Q03181 whole entry): T3 sequence (whole entry)

[5] = target: T5, Peroxisome proliferator-activated receptor gamma (Homo sapiens) (UniProt P37231); assay: Agonist activity at PPARgamma expressed in HEK293 after 8 hrs by luciferase reporter gene assay relative to ciglitazone; format: functional, cell-based; procedure, shortened: as §1
T5 sequence (whole entry): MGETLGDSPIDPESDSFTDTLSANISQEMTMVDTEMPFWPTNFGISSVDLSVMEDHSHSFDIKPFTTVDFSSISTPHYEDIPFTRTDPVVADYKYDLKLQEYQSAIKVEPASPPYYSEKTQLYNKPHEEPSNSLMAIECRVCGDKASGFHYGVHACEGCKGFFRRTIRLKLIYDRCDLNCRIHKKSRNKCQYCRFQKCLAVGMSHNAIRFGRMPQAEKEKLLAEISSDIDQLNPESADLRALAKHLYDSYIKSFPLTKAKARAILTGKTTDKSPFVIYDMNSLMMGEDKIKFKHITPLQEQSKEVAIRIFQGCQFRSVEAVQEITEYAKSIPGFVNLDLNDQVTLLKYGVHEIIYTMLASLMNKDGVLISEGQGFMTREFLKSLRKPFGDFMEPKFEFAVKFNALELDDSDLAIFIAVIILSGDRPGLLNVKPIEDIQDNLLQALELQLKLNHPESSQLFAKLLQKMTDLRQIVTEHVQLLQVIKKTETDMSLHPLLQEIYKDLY

[6] = target: T6, Peroxisome proliferator-activated receptor gamma (Homo sapiens, UniProt P37231); assay: Agonist activity at PPARgamma expressed in HEK293 after 8 hrs by luciferase reporter gene assay; format: functional, cell-based; procedure, shortened: as §2
T6 sequence (P37231 whole entry): T5 sequence (whole entry)

[7] = target: T7, Bile acid receptor (Homo sapiens) (UniProt Q96RI1); assay: Agonist activity at FXR transfected in HEK293 cells by luciferase reporter gene assay; format: functional, cell-based
T7 sequence (whole entry): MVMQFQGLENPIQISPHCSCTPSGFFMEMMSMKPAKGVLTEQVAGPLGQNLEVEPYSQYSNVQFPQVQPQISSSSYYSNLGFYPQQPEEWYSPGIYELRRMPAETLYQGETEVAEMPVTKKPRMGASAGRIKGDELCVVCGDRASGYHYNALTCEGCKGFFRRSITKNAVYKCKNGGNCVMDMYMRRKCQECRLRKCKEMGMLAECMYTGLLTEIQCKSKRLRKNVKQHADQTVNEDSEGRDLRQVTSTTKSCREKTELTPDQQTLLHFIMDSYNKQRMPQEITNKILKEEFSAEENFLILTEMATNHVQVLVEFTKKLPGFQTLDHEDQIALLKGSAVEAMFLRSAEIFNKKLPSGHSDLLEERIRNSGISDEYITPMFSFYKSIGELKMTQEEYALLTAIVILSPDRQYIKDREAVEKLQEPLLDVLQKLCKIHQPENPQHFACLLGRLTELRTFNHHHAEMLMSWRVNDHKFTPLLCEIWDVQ

[8] = target: T7, Bile acid receptor (Homo sapiens); assay: Antagonist activity at FXR transfected in HEK293 cells by luciferase reporter gene assay; format: functional, cell-based
[9] = target: T8, Oxysterols receptor LXR-alpha (Homo sapiens) (UniProt Q13133); assay: Agonist activity at LXR; format: functional
T8 sequence (whole entry): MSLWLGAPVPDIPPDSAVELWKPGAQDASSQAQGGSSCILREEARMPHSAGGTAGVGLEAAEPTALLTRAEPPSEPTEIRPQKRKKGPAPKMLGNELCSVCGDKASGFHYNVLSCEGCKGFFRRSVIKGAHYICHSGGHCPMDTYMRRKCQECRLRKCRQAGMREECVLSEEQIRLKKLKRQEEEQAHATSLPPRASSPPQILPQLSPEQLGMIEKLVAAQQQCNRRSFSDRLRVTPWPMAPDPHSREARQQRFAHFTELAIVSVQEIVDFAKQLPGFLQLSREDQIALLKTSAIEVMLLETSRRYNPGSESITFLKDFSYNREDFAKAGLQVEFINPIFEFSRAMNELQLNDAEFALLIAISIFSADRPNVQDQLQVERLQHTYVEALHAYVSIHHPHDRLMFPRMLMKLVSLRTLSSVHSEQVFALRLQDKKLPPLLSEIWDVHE

[10] = target: T8, Oxysterols receptor LXR-alpha (Homo sapiens); assay: Antagonist activity at LXR; format: functional

## CC[C@@H](Cc1ccc(CCc2ccc(N3C(=O)c4ccccc4C3=O)cc2OC)cc1)C(=O)O
[1]
  Emax: 66%
[2]
  EC50: 8.9 µM
[3]
  Emax: 41%
[4]
  EC50: 7.3 µM
[5]
  Emax: 102%
[6]
  EC50: 7.1 µM

## O=C(O)c1ccc(CCc2ccc(N3C(=O)c4ccccc4C3=O)cc2)cc1
[1]
  Emax: 14%
[2]
  EC50: 33 µM
[3]
  Emax: 0%
[5]
  Emax: 2%

## CCCCOc1cc(N2C(=O)c3ccccc3C2=O)ccc1CCc1ccc(CC(CC)C(=O)O)cc1 (stereo not given)
[1]
  Emax: 63%
[2]
  EC50: 1.8 µM
[3]
  Emax: 32%
[4]
  EC50: 3.2 µM
[5]
  Emax: 36%
[6]
  EC50: 7.9 µM
[7]
  Activity: inactive
[8]
  Activity: inactive

## O=C(O)CCc1ccc(CCc2ccc(N3C(=O)c4ccccc4C3=O)cc2)cc1
[1]
  Emax: 53%
[2]
  EC50: 11 µM
[3]
  Emax: 27%
[4]
  EC50: 13 µM
[5]
  Emax: 7%
[7]
  Activity: inactive
[8]
  Activity: inactive
[9]
  Activity: inactive
[10]
  Activity: inactive

## CCC(Cc1ccc(CCc2ccc(N3C(=O)c4ccccc4C3=O)cc2)cc1)C(=O)O (stereo not given)
[1]
  Emax: 72%
[2]
  EC50: 6.6 µM
[3]
  Emax: 22%
[4]
  EC50: 14 µM
[5]
  Emax: 42%
[6]
  EC50: 11 µM
[7]
  Activity: inactive
[8]
  Activity: inactive

## O=C(O)CCCCc1ccc(CCc2ccc(N3C(=O)c4ccccc4C3=O)cc2)cc1
[1]
  Emax: 4%
[3]
  Emax: 4%
[5]
  Emax: 7%

## O=C(O)COc1ccc(CCc2ccc(N3C(=O)c4ccccc4C3=O)cc2)cc1
[1]
  Emax: 29%
[2]
  EC50: 29 µM
[3]
  Emax: 10%
[4]
  EC50: 62 µM
[5]
  Emax: 6%
[7]
  Activity: inactive
[8]
  Activity: inactive
[9]
  Activity: inactive
[10]
  Activity: inactive

## CCOc1cc(N2C(=O)c3ccccc3C2=O)ccc1CCc1ccc(CC(CC)C(=O)O)cc1 (racemic)
[1]
  Emax: 102%
[2]
  EC50: 1.4 µM
[3]
  Emax: 33%
[4]
  EC50: 4.8 µM
[5]
  Emax: 49%
[6]
  EC50: 9.3 µM
[7]
  Activity: inactive
[8]
  Activity: inactive

## CCOc1cc(N2C(=O)c3ccccc3C2=O)ccc1CCc1ccc(C[C@H](CC)C(=O)O)cc1
[1]
  Emax: 69%
[2]
  EC50: 1.7 µM
[3]
  Emax: 29%
[4]
  EC50: 1.9 µM
[5]
  Emax: 62%
[6]
  EC50: 3.2 µM

## CCC(Cc1ccc(CCc2ccc(N3C(=O)c4ccccc4C3=O)cc2O)cc1)C(=O)O (stereo not given)
[1]
  Emax: 20%
[2]
  EC50: 14 µM
[3]
  Emax: 7%
[4]
  EC50: 25 µM
[5]
  Emax: 21%
[6]
  EC50: 17 µM

## O=C(O)CCCCCCc1ccc(CCc2ccc(N3C(=O)c4ccccc4C3=O)cc2)cc1
[1]
  Emax: 8%
[3]
  Emax: 4%
[5]
  Emax: 5%

## CCOc1cc(N2C(=O)c3ccccc3C2=O)ccc1CCc1ccc(C[C@@H](CC)C(=O)O)cc1
[1]
  Emax: 126%
[2]
  EC50: 1.1 µM
[3]
  Emax: 12%
[4]
  EC50: 9.7 µM
[5]
  Emax: 23%
[6]
  EC50: 6.9 µM

## CCCOc1cc(N2C(=O)c3ccccc3C2=O)ccc1CCc1ccc(C[C@H](CC)C(=O)O)cc1
[1]
  Emax: 87%
[2]
  EC50: 1.7 µM
[3]
  Emax: 54%
[4]
  EC50: 1.8 µM
[5]
  Emax: 36%
[6]
  EC50: 5.2 µM

## O=C(O)CCCCCOc1ccc(CCc2ccc(N3C(=O)c4ccccc4C3=O)cc2)cc1
[1]
  Emax: 0%
[3]
  Emax: 0%
[5]
  Emax: 6%
[7]
  Activity: inactive
[8]
  Activity: inactive

## CCCOc1cc(N2C(=O)c3ccccc3C2=O)ccc1CCc1ccc(CC(CC)C(=O)O)cc1 (racemic)
[1]
  Emax: 70%
[2]
  EC50: 1.7 µM
[3]
  Emax: 40%
[4]
  EC50: 2.9 µM
[5]
  Emax: 26%
[6]
  EC50: 6.9 µM
[7]
  Activity: inactive
[8]
  Activity: inactive

## CCCOc1cc(N2C(=O)c3ccccc3C2=O)ccc1CCc1ccc(C[C@@H](CC)C(=O)O)cc1
[1]
  Emax: 70%
[2]
  EC50: 2.5 µM
[3]
  Emax: 8%
[5]
  Emax: 7%

## CC[C@H](Cc1ccc(CCc2ccc(N3C(=O)c4ccccc4C3=O)cc2OC)cc1)C(=O)O
[1]
  Emax: 103%
[2]
  EC50: 4.5 µM
[3]
  Emax: 8%
[5]
  Emax: 40%
[6]
  EC50: 12 µM

## O=C(O)CCCOc1ccc(CCc2ccc(N3C(=O)c4ccccc4C3=O)cc2)cc1
[1]
  Emax: 0%
[3]
  Emax: 1%
[5]
  Emax: 31%
[6]
  EC50: 12 µM
[7]
  Activity: inactive
[8]
  Activity: inactive
[9]
  Activity: inactive
[10]
  Activity: inactive

## CCC(Cc1ccc(CCc2ccc(N3C(=O)c4ccccc4C3=O)cc2OC)cc1)C(=O)O (racemic)
[1]
  Emax: 73%
[2]
  EC50: 3.4 µM
[3]
  Emax: 24%
[4]
  EC50: 11 µM
[5]
  Emax: 78%
[6]
  EC50: 8.5 µM
[7]
  Activity: inactive
[8]
  Activity: inactive

Reference: ChEMBL document CHEMBL1811873, “Peroxisome proliferator-activated receptor agonists with phenethylphenylphthalimide skeleton derived from thalidomide-related liver X receptor antagonists: relationship between absolute configuration and subtype selectivity” (Bioorg Med Chem, 2011)
